Experimental data: ChEMBL document CHEMBL3351723, “New derivatives of lupane triterpenoids disturb breast cancer mitochondria and induce cell death” (Bioorg Med Chem, 2014)

Key:
Liver microsome [1] = assay: Effect on mitochondrial transmembrane potential in Wistar Han rat liver mitochondria energized with succinate assessed as mitochondrial transmembrane electropotential at 0.333 ug/mg of protein (reference value: 204.2 +/- 5.6 mV); type: functional
Liver microsome [2] = assay: Effect on mitochondrial transmembrane potential in Wistar Han rat liver mitochondria energized with succinate assessed as ADP depolarization at 0.133 ug/mg of protein (reference value: 25.3 +/- 2.1 mV); type: functional
Liver microsome [3] = assay: Effect on mitochondrial transmembrane potential in Wistar Han rat liver mitochondria energized with succinate assessed as ADP depolarization at 0.333 ug/mg of protein (reference value: 25.3 +/- 2.1 mV); type: functional
Liver microsome [4] = assay: Effect on mitochondrial transmembrane potential in Wistar Han rat liver mitochondria energized with succinate assessed as time duration of lag phase at 0.133 ug/mg of protein (reference value: 33.0 +/- 4.6 sec); type: functional
Procedure, shortened: (§1)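 Isolated male Wistar rat liver mitochondria (1.5 mg protein) in 125 mM sucrose, 65 mM KCl, 5 mM KH2PO4, 2.5 mM MgCl2, 5 mM HEPES pH 7.4, 30°C, with 3 μM TPP+. Compound added for 1 min, then 10 mM succinate plus 3 μM rotenone. State 3 started with ADP (83.3 nmol/mg protein). ΔΨ read with a TPP+-selective electrode and calculated by the Kamo equation without binding correction.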

Liver microsome [5] = assay: Effect on mitochondrial transmembrane potential in Wistar Han rat liver mitochondria energized with succinate assessed as time duration of lag phase at 0.333 ug/mg of protein (reference value: 33.0 +/- 4.6 sec); type: functional; procedure, shortened: as §1
Liver microsome [6] = assay: Effect on mitochondrial transmembrane potential in Wistar Han rat liver mitochondria energized with succinate assessed as time duration of lag phase at 0.667 ug/mg of protein (reference value: 33.0 +/- 4.6 sec); type: functional; procedure, shortened: as §1
Liver microsome [7] = assay: Effect on mitochondrial transmembrane potential in Wistar Han rat liver mitochondria energized with succinate assessed as mitochondrial transmembrane electropotential at 0.667 ug/mg of protein (reference value: 216.0 +/- 7.4 mV); type: functional; procedure, shortened: as §1
Liver microsome [8] = assay: Effect on mitochondrial transmembrane potential in Wistar Han rat liver mitochondria energized with succinate assessed as ADP depolarization at 0.333 ug/mg of protein (reference value: 34.7 +/- 1.4 mV); type: functional
Liver microsome [9] = assay: Effect on mitochondrial transmembrane potential in Wistar Han rat liver mitochondria energized with succinate assessed as ADP depolarization at 0.667 ug/mg of protein (reference value: 34.7 +/- 1.4 mV); type: functional
Liver microsome [10] = assay: Effect on mitochondrial transmembrane potential in Wistar Han rat liver mitochondria energized with succinate assessed as time duration of lag phase at 0.067 ug/mg of protein (reference value: 82.8 +/- 23.5 sec); type: functional; procedure, shortened: as §1
Liver microsome [11] = assay: Effect on mitochondrial transmembrane potential in Wistar Han rat liver mitochondria energized with succinate assessed as time duration of lag phase at 0.333 ug/mg of protein (reference value: 82.8 +/- 23.5 sec); type: functional; procedure, shortened: as §1
Liver microsome [12] = assay: Effect on mitochondrial transmembrane potential in Wistar Han rat liver mitochondria energized with succinate assessed as time duration of lag phase at 1.333 ug/mg of protein (reference value: 82.8 +/- 23.5 sec); type: functional; procedure, shortened: as §1
Liver microsome [13] = assay: Effect on mitochondrial transmembrane potential in Wistar Han rat liver mitochondria energized with succinate assessed as mitochondrial transmembrane electropotential at 0.06 ug/mg of protein (reference value: 220.6 +/- 2.5 mV); type: functional
Liver microsome [14] = assay: Effect on mitochondrial transmembrane potential in Wistar Han rat liver mitochondria energized with succinate assessed as mitochondrial transmembrane electropotential at 0.133 ug/mg of protein (reference value: 220.6 +/- 2.5 mV); type: functional
Liver microsome [15] = assay: Effect on mitochondrial transmembrane potential in Wistar Han rat liver mitochondria energized with succinate assessed as mitochondrial transmembrane electropotential at 0.333 ug/mg of protein (reference value: 220.6 +/- 2.5 mV); type: functional
Liver microsome [16] = assay: Effect on mitochondrial transmembrane potential in Wistar Han rat liver mitochondria energized with succinate assessed as mitochondrial transmembrane electropotential at 0.667 ug/mg of protein (reference value: 220.6 +/- 2.5 mV); type: functional; procedure, shortened: as §1
Liver microsome [17] = assay: Effect on mitochondrial transmembrane potential in Wistar Han rat liver mitochondria energized with succinate assessed as mitochondrial transmembrane electropotential at 1.333 ug/mg of protein (reference value: 220.6 +/- 2.5 mV); type: functional; procedure, shortened: as §1
Liver microsome [18] = assay: Effect on mitochondrial transmembrane potential in Wistar Han rat liver mitochondria energized with succinate assessed as ADP depolarization at 0.133 ug/mg of protein (reference value: 34.6 +/- 1.9 mV); type: functional
Liver microsome [19] = assay: Effect on mitochondrial transmembrane potential in Wistar Han rat liver mitochondria energized with succinate assessed as ADP depolarization at 0.667 ug/mg of protein (reference value: 34.6 +/- 1.9 mV); type: functional
Liver microsome [20] = assay: Effect on mitochondrial transmembrane potential in Wistar Han rat liver mitochondria energized with succinate assessed as ADP depolarization at 1.333 ug/mg of protein (reference value: 34.6 +/- 1.9 mV); type: functional
Liver microsome [21] = assay: Effect on mitochondrial transmembrane potential in Wistar Han rat liver mitochondria energized with succinate assessed as time duration of lag phase at 0.133 ug/mg of protein Rvb = 46.7 +/- 3.9 sec); type: functional; procedure, shortened: as §1
Liver microsome [22] = assay: Effect on mitochondrial transmembrane potential in Wistar Han rat liver mitochondria energized with succinate assessed as time duration of lag phase at 0.333 ug/mg of protein Rvb = 46.7 +/- 3.9 sec); type: functional; procedure, shortened: as §1
Liver microsome [23] = assay: Effect on mitochondrial transmembrane potential in Wistar Han rat liver mitochondria energized with succinate assessed as mitochondrial transmembrane electropotential at 0.333 ug/mg of protein (reference value: 198.0 +/- 5.6 mV); type: functional
Liver microsome [24] = assay: Effect on mitochondrial transmembrane potential in Wistar Han rat liver mitochondria energized with succinate assessed as ADP depolarization at 0.133 ug/mg of protein (reference value: 23.9 +/- 3.3 mV); type: functional
Liver microsome [25] = assay: Effect on mitochondrial transmembrane potential in Wistar Han rat liver mitochondria energized with succinate assessed as ADP depolarization at 0.333 ug/mg of protein (reference value: 23.9 +/- 3.3 mV); type: functional
Liver microsome [26] = assay: Effect on mitochondrial transmembrane potential in Wistar Han rat liver mitochondria energized with succinate assessed as time duration of lag phase at 0.133 ug/mg of protein (reference value: 40.5 +/- 4.5 sec); type: functional; procedure, shortened: as §1
[27] = system: Liver mitochondria (Rattus norvegicus); assay: Effect on mitochondrial transmembrane potential in Wistar Han rat liver mitochondria energized with succinate assessed as time duration of lag phase at 0.333 ug/mg of protein (reference value: 40.5 +/- 4.5 sec)
[28] = system: Liver mitochondria (Rattus norvegicus); assay: Effect on mitochondrial transmembrane potential in Wistar Han rat liver mitochondria energized with succinate assessed as time duration of lag phase at 0.667 ug/mg of protein (reference value: 40.5 +/- 4.5 sec)

In the case of C=C(C)[C@@H]1CC[C@]2(COC(=O)CC[n+]3ccc(N(C)C)cc3)CC[C@]3(C)[C@H](CC[C@@H]4[C@@]5(C)CC[C@H](OC(=O)CC[n+]6ccc(N(C)C)cc6)C(C)(C)[C@@H]5CC[C@]43C)[C@@H]12.[Cl-].[Cl-], the Activity (Liver microsome [1]) is reported as 204 mV, the Activity (Liver microsome [2]) is reported as 26.2 mV and the Activity (Liver microsome [3]) is reported as 27.1 mV. The TIME (Liver microsome [4]) was 0.00867 h, the TIME (Liver microsome [5]) was 0.00894 h and the TIME (Liver microsome [6]) was 0.00894 h.

Work on C=C(C)[C@@H]1CC[C@]2(COC(=O)C[n+]3ccc(N(C)C)cc3)CC[C@]3(C)[C@H](CC[C@@H]4[C@@]5(C)CC[C@H](OC(=O)C[n+]6ccc(N(C)C)cc6)C(C)(C)[C@@H]5CC[C@]43C)[C@@H]12.[Cl-].[Cl-] yielded an Activity (Liver microsome [7]) of 206 mV, an Activity (Liver microsome [8]) of 29 mV and an Activity (Liver microsome [9]) of 28.6 mV. The TIME (Liver microsome [10]) was 0.0219 h, the TIME (Liver microsome [11]) was 0.0217 h and the TIME (Liver microsome [12]) was 0.033 h.

For C=C(C)[C@@H]1CC[C@]2(COC(=O)C[N+](C)(C)C(C)C)CC[C@]3(C)[C@H](CC[C@@H]4[C@@]5(C)CC[C@H](OC(=O)C[N+](C)(C)C(C)C)C(C)(C)[C@@H]5CC[C@]43C)[C@@H]12.[Cl-].[Cl-], the Activity (Liver microsome [13]) was 217 mV, the Activity (Liver microsome [14]) was 217 mV and the Activity (Liver microsome [15]) was 213 mV. For the same molecule, the Activity (Liver microsome [16]) was 211 mV, the Activity (Liver microsome [17]) was 206 mV and the Activity (Liver microsome [18]) was 30.3 mV. For the same molecule, the Activity (Liver microsome [19]) was 21.9 mV, the Activity (Liver microsome [20]) was 19.8 mV and the TIME (Liver microsome [21]) was 0.0137 h. It also gave a TIME (Liver microsome [22]) of 0.0129 h.

C=C(C)[C@@H]1CC[C@]2(COC(=O)C(CC)[n+]3ccc(N(C)C)cc3)CC[C@]3(C)[C@H](CC[C@@H]4[C@@]5(C)CC[C@H](OC(=O)C(CC)[n+]6ccc(N(C)C)cc6)C(C)(C)[C@@H]5CC[C@]43C)[C@@H]12 (stereo partly drawn) showed an Activity (Liver microsome [23]) of 193 mV, an Activity (Liver microsome [24]) of 23.2 mV and an Activity (Liver microsome [25]) of 23.2 mV. It also gave a TIME (Liver microsome [26]) of 0.0122 h, a TIME [27] of 0.0121 h and a TIME [28] of 0.0117 h.
